Measurements as given in ChEMBL document CHEMBL3045113, “Inhibition of plant-pathogenic bacteria by short synthetic cecropin A-melittin hybrid peptides” (Appl Environ Microbiol, 2006).
≈ marks a conversion by molar mass, not a printed value. Calls of active or inactive are those of the source. The rule behind the calls is not given here. *1 amine or outer side, *2 acyl side, *3 side chain or, on linkers, in order; H or OH if unused. Where a SMILES comes first, the peptide text is derived from it. [ ]: non-standard residue; d: D form. The star is where a group is joined. X1 = O=C([C@H](Cc1c[nH]c2ccccc12)N(Cc1ccccc1)[*:1])[*:2]; Palmitoyl = CCCCCCCCCCCCCCCC(=O)*; Tos = Cc1ccc(S(=O)(=O)*)cc1; Bz = O=C(c1ccccc1)*

How the values were obtained:
[1] = system: Pseudomonas syringae pv. syringae; experiment: Antibacterial activity against Pseudomonas syringae pv. syringae EPS94 at 25 to 750 uM after 48 hr by broth dilution method; type: functional, organism-based
Summary of the method: (§1)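 Broth microdilution in tryptic soy broth with bacteria from a 10⁸ CFU/ml suspension. Final peptide levels were 750 down to 25 μM, or 250 to 3.12 μM for cecropin A. Plates were held at 25°C with OD600 read hourly for 48 h, in duplicate wells, and the run was repeated twice. MIC is the lowest concentration with no growth at 48 h.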

Erwinia amylovora [2] = experiment: Antibacterial activity against Erwinia amylovora PMV6076 at 25 to 750 uM after 48 hr by broth dilution method; type: functional, organism-based; summary of the method: as §1
Xanthomonas vesicatoria [3] = experiment: Antibacterial activity against Xanthomonas vesicatoria 2133-2 at 25 to 750 uM after 48 hr by broth dilution method; type: functional, organism-based; summary of the method: as §1
[4] = Hemolytic activity against Homo sapiens (human) RBC assessed as hemoglobin release after 1 hr; type: ADME, cell-based, Erythrocyte; conditions: red blood cells, read-out: HD50
Summary of the method: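 Fresh EDTA-anticoagulated human blood was washed in Tris buffer (10 mM Tris, 150 mM NaCl, pH 7.2) and used as a 5% suspension. Equal volumes of cells and peptide at 800 to 12.5 μM were shaken for 1 h at 37°C, then centrifuged. Supernatant A540 was taken relative to buffer and a melittin full-lysis control. HD50 was derived by probit fit.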

[5] = system: Pseudomonas syringae pv. syringae; experiment: Antibacterial activity against Pseudomonas syringae pv. syringae EPS94 assessed as growth inhibition after 48 hr; type: functional; conditions: EPS94, 48 h, read-out: ED50 (the source's name)
Summary of the method: (§2)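 Growth was read as OD600 every hour for 48 h at 25°C in tryptic soy broth across a peptide dilution series, in duplicate, repeated twice. Growth is the area under the curve, and inhibition is given as % of the water control. ED50 comes from a probit-dose model fitted by nonlinear least squares.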

Erwinia amylovora [6] = experiment: Antibacterial activity against Erwinia amylovora PMV6076 assessed as growth inhibition after 48 hr; type: functional; conditions: PMV6076, 48 h, read-out: ED50 (the source's name); summary of the method: as §2
Xanthomonas vesicatoria [7] = experiment: Antibacterial activity against Xanthomonas vesicatoria 2133-2 after 48 hr by broth dilution method; type: functional; conditions: 2133-2, 48 h; summary of the method: as §1
[8] = system: Pseudomonas syringae pv. syringae; experiment: Antibacterial activity against Pseudomonas syringae pv. syringae EPS94 after 48 hr by broth dilution method; type: functional; conditions: EPS94, 48 h; summary of the method: as §1
Erwinia amylovora [9] = experiment: Antibacterial activity against Erwinia amylovora PMV6076 after 48 hr by broth dilution method; type: functional; conditions: PMV6076, 48 h; summary of the method: as §1
Xanthomonas vesicatoria [10] = experiment: Antibacterial activity against Xanthomonas vesicatoria 2133-2 assessed as growth inhibition after 48 hr; type: functional; conditions: 2133-2, 48 h, read-out: ED50 (the source's name); summary of the method: as §2
Xanthomonas vesicatoria [11] = experiment: Bactericidal activity against Xanthomonas vesicatoria 2133-2 assessed as decrease in survival at 5 uM after 48 hr; type: functional, organism-based
Summary of the method: (§3)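 LB broth cultures at 4 × 10⁶ CFU/ml were exposed to 5 μM peptide. Samples taken every 30 min over 3 h were diluted 10-fold and plated on LB agar. Colonies were counted after 48 h at 25°C, and survival is expressed as % of the starting count.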

Erwinia amylovora [12] = experiment: Bactericidal activity against Erwinia amylovora PMV6076 assessed as decrease in survival at 5 uM after 48 hr; type: functional, organism-based; summary of the method: as §3
[13] = system: Pseudomonas syringae pv. syringae; experiment: Bactericidal activity against Pseudomonas syringae pv. syringae EPS94 assessed as decrease in survival at 5 uM after 48 hr; type: functional, organism-based; summary of the method: as §3
[14] = Stability of the compound in tris buffer at pH 7.6 at 50 ug/ml after 45 min by HPLC method in presence of proteinase K; conditions: pH 7.6, 0.75 h
Xanthomonas vesicatoria [15] = experiment: Bactericidal activity against Xanthomonas vesicatoria 2133-2 assessed as decrease in survival at 5 uM after 90 min; type: functional, organism-based; summary of the method: as §3

H-WKLFKKILKKL-NH2
Activity [1]: inactive
Activity (Erwinia amylovora [2]): inactive
Activity (Xanthomonas vesicatoria [3]): inactive

H-YKLFKKILKVL-NH2
Activity [1]: inactive
Activity (Erwinia amylovora [2]): inactive
Activity (Xanthomonas vesicatoria [3]): inactive

H-WKLFKKILKFL-NH2
HC50 at 1 h [4]: 32 µM
EC50 [5]: 1.9 µM
EC50 (Erwinia amylovora [6]): 1.3 µM
MIC (Xanthomonas vesicatoria [7]): < 2 µM
MIC [8]: 5 µM
MIC (Erwinia amylovora [9]): 5 µM

H-FKLFKKILKVL-NH2
Activity [1]: inactive
Activity (Erwinia amylovora [2]): inactive
Activity (Xanthomonas vesicatoria [3]): inactive

CC[C@H](C)[C@H](NC(=O)[C@H](CCCCN)NC(=O)[C@H](CCCCN)NC(=O)[C@H](Cc1ccccc1)NC(=O)[C@H](CC(C)C)NC(=O)[C@H](CCCCN)NC(=O)[C@@H](N)Cc1c[nH]c2ccccc12)C(=O)N[C@@H](CC(C)C)C(=O)N[C@@H](CCCCN)C(=O)N[C@@H](Cc1ccc(O)cc1)C(=O)N[C@@H](CC(C)C)C(N)=O
HC50 at 1 h [4]: 42 µM
EC50 (Xanthomonas vesicatoria [10]): 2.3 µM
EC50 [5]: 2.7 µM
EC50 (Erwinia amylovora [6]): 3.2 µM
MIC (Xanthomonas vesicatoria [7]): 2 µM (≈ 2.96 µg/mL)
MIC [8]: 2 µM (≈ 2.96 µg/mL)
MIC (Erwinia amylovora [9]): 2 µM (≈ 2.96 µg/mL)

CC[C@H](C)[C@H](NC(=O)[C@H](CCCCN)NC(=O)[C@H](CCCCN)NC(=O)[C@H](Cc1ccccc1)NC(=O)[C@H](CC(C)C)NC(=O)[C@H](CCCCN)NC(=O)[C@@H](N)CCCCN)C(=O)N[C@@H](CC(C)C)C(=O)N[C@@H](CCCCN)C(=O)N[C@@H](CCCCN)C(=O)N[C@@H](CC(C)C)C(N)=O
Activity [1]: inactive
Activity (Erwinia amylovora [2]): inactive
Activity (Xanthomonas vesicatoria [3]): inactive

CCCCCCCCCCCCCCCC(=O)N[C@@H](Cc1c[nH]c2ccccc12)C(=O)N[C@@H](CCCCN)C(=O)N[C@@H](CC(C)C)C(=O)N[C@@H](Cc1ccccc1)C(=O)N[C@@H](CCCCN)C(=O)N[C@@H](CCCCN)C(=O)N[C@H](C(=O)N[C@@H](CC(C)C)C(=O)N[C@@H](CCCCN)C(=O)N[C@H](C(=O)N[C@@H](CC(C)C)C(N)=O)C(C)C)[C@@H](C)CC (Palmitoyl-WKLFKKILKVL-NH2)
HC50 at 1 h [4]: 6 µM
EC50 (Xanthomonas vesicatoria [10]): 14.7 µM
EC50 [5]: 56.8 µM
EC50 (Erwinia amylovora [6]): 60 µM
MIC (Xanthomonas vesicatoria [7]): 25 µM (≈ 41.3 µg/mL)
MIC [8]: 50 µM (≈ 82.7 µg/mL)
MIC (Erwinia amylovora [9]): 50 µM (≈ 82.7 µg/mL)

H-LKLFKKILKVL-NH2
HC50 at 1 h [4]: 190 µM
Activity (Xanthomonas vesicatoria [11]): Active
Activity (Erwinia amylovora [12]): Active
Activity [13]: Active
EC50 (Xanthomonas vesicatoria [10]): 4.1 µM
EC50 [5]: 3.2 µM
EC50 (Erwinia amylovora [6]): 4.3 µM
MIC (Xanthomonas vesicatoria [7]): 10 µM
MIC [8]: 5 µM
MIC (Erwinia amylovora [9]): 5 µM
Stability [14]: Unstable

CC[C@H](C)[C@H](NC(=O)[C@H](CCCCN)NC(=O)[C@H](CCCCN)NC(=O)[C@H](Cc1ccccc1)NC(=O)[C@H](CC(C)C)NC(=O)[C@H](CCCCN)NC(=O)[C@@H](N)CCCCN)C(=O)N[C@@H](CC(C)C)C(=O)N[C@@H](CCCCN)C(=O)N[C@H](C(=O)N[C@@H](CC(C)C)C(N)=O)C(C)C [KKLFKKILKVL-NH2]
HC50 at 1 h [4]: 334 µM
Activity (Xanthomonas vesicatoria [11]): Active
Activity (Erwinia amylovora [12]): Active
Activity [13]: Active
EC50 (Xanthomonas vesicatoria [10]): 7.3 µM
EC50 [5]: 1.6 µM
EC50 (Erwinia amylovora [6]): 4.3 µM
MIC (Xanthomonas vesicatoria [7]): 12 µM (≈ 16.3 µg/mL)
MIC [8]: 2 µM (≈ 2.71 µg/mL)
MIC (Erwinia amylovora [9]): 5 µM (≈ 6.78 µg/mL)
Stability [14]: Unstable

CC[C@H](C)[C@H](NC(=O)[C@H](CCCCN)NC(=O)[C@H](CCCCN)NC(=O)[C@H](Cc1ccccc1)NC(=O)[C@H](CC(C)C)NC(=O)[C@H](CCCCN)NC(=O)[C@H](Cc1c[nH]c2ccccc12)NC(=O)c1ccccc1)C(=O)N[C@@H](CC(C)C)C(=O)N[C@@H](CCCCN)C(=O)N[C@H](C(=O)N[C@@H](CC(C)C)C(N)=O)C(C)C (Bz-WKLFKKILKVL-NH2)
HC50 at 1 h [4]: 11 µM
EC50 [5]: 9.5 µM
EC50 (Erwinia amylovora [6]): 15.1 µM
MIC (Xanthomonas vesicatoria [7]): < 2 µM
MIC [8]: 15 µM (≈ 22.8 µg/mL)
MIC (Erwinia amylovora [9]): 15 µM (≈ 22.8 µg/mL)
Stability [14]: Unstable

H-WKLFKKILKWL-NH2
HC50 at 1 h [4]: 26 µM
EC50 [5]: 2.5 µM
EC50 (Erwinia amylovora [6]): 3 µM
MIC (Xanthomonas vesicatoria [7]): < 2 µM
MIC [8]: 5 µM
MIC (Erwinia amylovora [9]): 5 µM

CC[C@H](C)[C@H](NC(=O)[C@H](CCCCN)NC(=O)[C@H](CCCCN)NC(=O)[C@H](Cc1ccccc1)NC(=O)[C@H](CC(C)C)NC(=O)[C@H](CCCCN)NC(=O)[C@@H](N)CCCCN)C(=O)N[C@@H](CC(C)C)C(=O)N[C@@H](CCCCN)C(=O)N[C@@H](Cc1ccccc1)C(=O)N[C@@H](CC(C)C)C(N)=O [KKLFKKILKFL-NH2]
HC50 at 1 h [4]: 203 µM
Activity (Xanthomonas vesicatoria [15]): Active
Activity (Erwinia amylovora [12]): Active
Activity [13]: Active
EC50 (Xanthomonas vesicatoria [10]): 1.9 µM
EC50 [5]: 2.1 µM
EC50 (Erwinia amylovora [6]): 2.5 µM
MIC (Xanthomonas vesicatoria [7]): 2 µM (≈ 2.81 µg/mL)
MIC [8]: 2 µM (≈ 2.81 µg/mL)
MIC (Erwinia amylovora [9]): 2 µM (≈ 2.81 µg/mL)
Stability [14]: Stable

CC[C@H](C)[C@H](NC(=O)[C@H](CCCCN)NC(=O)[C@H](CCCCN)NC(=O)[C@H](Cc1ccccc1)NC(=O)[C@H](CC(C)C)NC(=O)[C@H](CCCCN)NC(=O)[C@H](Cc1c[nH]c2ccccc12)NCc1ccccc1)C(=O)N[C@@H](CC(C)C)C(=O)N[C@@H](CCCCN)C(=O)N[C@H](C(=O)N[C@@H](CC(C)C)C(N)=O)C(C)C (H-[X1]KLFKKILKVL-NH2)
HC50 at 1 h [4]: 30 µM
Activity (Xanthomonas vesicatoria [11]): Active
Activity (Erwinia amylovora [12]): inactive
Activity [13]: Active
EC50 (Xanthomonas vesicatoria [10]): 2.5 µM
EC50 [5]: 3.8 µM
EC50 (Erwinia amylovora [6]): 5 µM
MIC (Xanthomonas vesicatoria [7]): 2 µM (≈ 3.01 µg/mL)
MIC [8]: 5 µM (≈ 7.53 µg/mL)
MIC (Erwinia amylovora [9]): 7 µM (≈ 10.5 µg/mL)

CC[C@H](C)[C@H](NC(=O)[C@H](CCCCN)NC(=O)[C@H](CCCCN)NC(=O)[C@H](Cc1ccccc1)NC(=O)[C@H](CC(C)C)NC(=O)[C@H](CCCCN)NC(=O)[C@H](Cc1c[nH]c2ccccc12)NS(=O)(=O)c1ccc(C)cc1)C(=O)N[C@@H](CC(C)C)C(=O)N[C@@H](CCCCN)C(=O)N[C@H](C(=O)N[C@@H](CC(C)C)C(N)=O)C(C)C (Tos-WKLFKKILKVL-NH2)
HC50 at 1 h [4]: 10 µM
EC50 [5]: 6.9 µM
EC50 (Erwinia amylovora [6]): 11.2 µM
MIC (Xanthomonas vesicatoria [7]): < 2 µM
MIC [8]: 12 µM (≈ 18.8 µg/mL)
MIC (Erwinia amylovora [9]): 12 µM (≈ 18.8 µg/mL)

Ac-WKLFKKILKVL-NH2
HC50 at 1 h [4]: 17 µM
EC50 (Xanthomonas vesicatoria [10]): 2 µM
EC50 [5]: 4.3 µM
EC50 (Erwinia amylovora [6]): 9 µM
MIC (Xanthomonas vesicatoria [7]): 2 µM
MIC [8]: 7 µM
MIC (Erwinia amylovora [9]): 10 µM
Stability [14]: Unstable

H-WKLFKKILKVL-NH2
HC50 at 1 h [4]: 104 µM
Activity (Xanthomonas vesicatoria [11]): Active
Activity (Erwinia amylovora [12]): Active
Activity [13]: Active
EC50 (Xanthomonas vesicatoria [10]): 3.6 µM
EC50 [5]: 5.5 µM
EC50 (Erwinia amylovora [6]): 5.5 µM
MIC (Xanthomonas vesicatoria [7]): 7 µM
MIC [8]: 7 µM
MIC (Erwinia amylovora [9]): 7 µM
Stability [14]: Unstable
